Measured values reported in the EternaBench riboswitch data.

Tested on: MS2 coat protein
Test: apparent Kd, MS2 coat protein; higher = weaker binding; RNA-MaP array; FMN 200 µM where present
Outline: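 Stalled E. coli RNA polymerase transcribed the designs on Illumina sequencing-chip clusters. SNAP-549-labelled MS2 coat protein was titrated from 0.7 or 1.5 nM, doubling to 3 µM, without and then with constant ligand, in 100 mM Tris-HCl pH 7.5, 80 mM KCl, 4 mM MgCl2, BSA, DTT, yeast tRNA and Tween-20. Per-cluster binding curves were fitted to green signal normalised to red-channel RNA signal and control-cluster median Fmax. The apparent Kd is the median of the filtered fits.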

[1] = designed as: OFF switch for flavin mononucleotide, no ligand
[2] = ligand present: flavin mononucleotide, designed as: OFF switch for flavin mononucleotide
[3] = designed as: ON switch for flavin mononucleotide, no ligand
[4] = ligand present: flavin mononucleotide, designed as: ON switch for flavin mononucleotide

## AGAUGACAAAGUCAUCUCGCUUUGACAUGAGGAUCACCCAUGUAGGAUAUAUUAAUCAAAGAUUAAUAGAAGGACAUGUUUCUG
[1]
  apparent Kd: 87.1 nM
[2]
  apparent Kd: 172 nM

## CCACCCUGAGGAUAUCCACCCUCAUACAUGAGGAUCACCCAUGUUCAUGCCUGAGUUCCCGGAGAAGGCAGAUUCC
[1]
  apparent Kd: 109 nM
[2]
  apparent Kd: 87.2 nM

## AAACAUGAGGAUCACCCAUGUAAACGAGAAGGGCGAGAGAGUAGAGGAUAGGAGAAAGAUGAGUCGCAGGAUAUCGACCUCAUA
[3]
  apparent Kd: 16 nM
[4]
  apparent Kd: 17 nM

## GGGUCCAACACAGGAUAUGCUGGACUUUGUCCAGCAGAAGGGUGAAGAACAUGAGGAUCACCCAUGUGGAUCCAUAUAUUUAAU
[3]
  apparent Kd: 236 nM
[4]
  apparent Kd: 17.9 nM

## UGUGCGUUGAUCUUCGAUCGGUGUACAUGAGGAUCACCCAUGUAGGAUAUUCAAAGACGCAGAUAGGAGAAGGACAUCGGUUUU
[1]
  apparent Kd: 18 nM
[2]
  apparent Kd: 19.8 nM

## GGUUCCUUCACAGGAUAUGCUAUCCUUUGGGUAGCAGAAGGGUGAUACAUGAGGAUCACCCAUGUGGAGCCAGGGCGUGAGCCC
[3]
  apparent Kd: 1260 nM
[4]
  apparent Kd: 428 nM

## GGUGCGUUUGUGAGGAUAUGCUGGUCCUUGGAUCAGCAGAAGGCACAUGAGGAUCACCCAUGUGGUGUCGUACC
[1]
  apparent Kd: 447 nM
[2]
  apparent Kd: 47.3 nM

## GAGAAGAGGGAAGGAUAUACAUGAGGAUCACCCAUGUAGAUAGGUUUAAUAGGUUGUUGUUGUUUGUAGAAGGUCCGGUUUGUU
[1]
  apparent Kd: 18 nM
[2]
  apparent Kd: 16.8 nM

## UGGUACAUCGGAGGAUAUCAUGUAGACACAUGAGGAUCACCCAUGUCGAUGGAGACAUCGGAGAUUGAGAAGGCCGAUGUACCU
[3]
  apparent Kd: 503 nM
[4]
  apparent Kd: 23.3 nM

## GAUUAACAUGAGGAUCACCCAUGUGAGGAUAUGGAAUGGCUCAUUGUCUGAUUUCCGUCUAGAAGGCACAUCUU
[1]
  apparent Kd: 46.7 nM
[2]
  apparent Kd: 45 nM

## AGGGAACAUGAGGAUCACCCAUGUGAGGAUAUACAAAAGAAAAGAAAAGAAAGAAGAAGUAGAAGGUACAAGAA
[1]
  apparent Kd: 28.2 nM
[2]
  apparent Kd: 35.5 nM

## UUAUUUCCUCAUGUACAUGAGGAACAUGAGGAUCACCCAUGUAGAAGGAUUUCAAUAAAAUUAAAAUAGGAUAUACAUAUAUUU
[1]
  apparent Kd: 68.3 nM
[2]
  apparent Kd: 81.6 nM

## UAUAUGUAUGUAGGAUAUGGUAUAUAAAAUAUACCAGAAGGACAUGAGGAUCACCCAUGUAUGAAAUUCCAUAAUAACCGUGUA
[1]
  apparent Kd: 11.3 nM
[2]
  apparent Kd: 11 nM

## CCAUAAUUGAUCCAAUUUUACAACAUGAGGAUCACCCAUGUGCAGGAUAUCGUGAAAGUUAAAUACGAGAAGGGCAAGAACUGC
[1]
  apparent Kd: 560 nM
[2]
  apparent Kd: 356 nM

## UGCUGUGUCAGAGGAUAUACGUCAAUAAUCCAUUGCAAAUAGCGAUGGACAUGAGGAUCACCCAUGUAGAAGGCUGUCACAGCA
[1]
  apparent Kd: 58.3 nM
[2]
  apparent Kd: 242 nM

## AUAUUAUAGAUCCAUUUAUUCAACAUGAGGAUCACCCAUGUGCAGGAUAUCGUGUGUUUUAUAAACGAGAAGGGCAAAUUCAUU
[1]
  apparent Kd: 31.9 nM
[2]
  apparent Kd: 96.7 nM

## UGUACCGUUGGAACGCGUCGAGUACAUGAGGAUCACCCAUGUCAGGAUAUGUGGCGAAAGGUAGCACAGAAGGGACAUAGAAGA
[1]
  apparent Kd: 32.6 nM
[2]
  apparent Kd: 92.3 nM

## AAAAAGUCAGGAUAUACAUGAGGAUCACCCAUGUAGCAUACGAAAAAGAGUGUGCAGUGUAGAAGGGACAAAAA
[1]
  apparent Kd: 27.1 nM
[2]
  apparent Kd: 25.7 nM

## AGUUGGCGAGGAUAUACAUGAGGAUCACCCAUGUGAAAUAGAAUAGUGAGGAAGAAAAGUAGAAGGCGCUGACA
[1]
  apparent Kd: 58.6 nM
[2]
  apparent Kd: 323 nM

## GUAGCAUACCGAGGAUAUUCAGGGCUUAUAUAAACAUGAGGAUCACCCAUGUGGCGAAAGCCUAGGGAGAAGGCGGAAUGCUAC
[3]
  apparent Kd: 14.9 nM
[4]
  apparent Kd: 13.1 nM

## CCAUAUAGGUAGGAUAUCGAUUUUAAUUAAUAUCGAGAAGGGUCAACAUGAGGAUCACCCAUGUCAGCAUGUAC
[1]
  apparent Kd: 80.4 nM
[2]
  apparent Kd: 75.5 nM

## GCGCUUAUACAGAAGGCCAUAUACAUGAGGAUCACCCAUGUUACAUGGUGGAGGAUAUGUUAUUUAUUACAGGUAGAUGAGCGC
[3]
  apparent Kd: 4.71 nM
[4]
  apparent Kd: 5.32 nM

## UGGUACAUGGGAGGAUAUGGGUUGAUAACAUGAGGAUCACCCAUGUUAAUGCCGAAAGGCAAGAACUAGAAGGCCCAUGUACCU
[3]
  apparent Kd: 410 nM
[4]
  apparent Kd: 30.2 nM

## GCCUGCUGGCGAGGAUAUUCUGUGCGGUUCCGGCUCGUGUCUGUUACAUGAGGAUCACCCAUGUAGGAGAAGGUGUCUGUGGCC
[1]
  apparent Kd: 4.75 nM
[2]
  apparent Kd: 5.01 nM

## CGAAACUACGAGAAGGACAUGUGGUCCUUCAGUUACAUGAGGAUCACCCAUGUAGGAUAUCGUAGUUUCAGGAUCGUGAGAUCU
[1]
  apparent Kd: 38.7 nM
[2]
  apparent Kd: 9.81 nM

## AGAACAUGAGGAUCACCCAUGUGAAGGUCGGUGUAUAAGGGUGAGGAUAUGCUUAAAAUAAGGAAGCAGAAGGUGCUUGGUGCA
[3]
  apparent Kd: 155 nM
[4]
  apparent Kd: 145 nM

## CCGGAAAGGGAGGAUAUAGGAGUCGAUAGACACCUAGAAGGCCUGACAUGAGGAUCACCCAUGUGUCCUACCGG
[1]
  apparent Kd: 15 nM
[2]
  apparent Kd: 25 nM

## CUUCGGGCAGGAUAUGCUGUUUGUGACAUGAGGAUCACCCAUGUGAUGCAGUUUGGGUGUGCAGAAGGGCCUGAGU
[1]
  apparent Kd: 54.6 nM
[2]
  apparent Kd: 67.2 nM

## UCAUUUAUUACAGGAUAUGUUAGUAUACAGUUGUUUGGUUAUUACUUAUUAACAGAAGGGUAGAACAUGAGGAUCACCCAUGUA
[3]
  apparent Kd: 80.4 nM
[4]
  apparent Kd: 40.7 nM

## GAACCUCUUGUGAGGAUAUGCUGUUGAACGAGCUUGCAGAAGGCACAUGAGGAUCACCCAUGUCUCUUCUGGGU
[1]
  apparent Kd: 20.4 nM
[2]
  apparent Kd: 28.2 nM

## UUUGUACAUGAGGAUCACCCAUGUUAGGAUAUCUCGCCGUCGGCUUGCCGACGGUAUUAGAGAAGGGACAAGGG
[1]
  apparent Kd: 136 nM
[2]
  apparent Kd: 108 nM

## GCACGAGACUAAGGAUAUGGAGUGUCAACAUUAAACAUGAGGAUCACCCAUGUAAAGAGUACGAUUCAGAAGGUAGAGACGUGC
[3]
  apparent Kd: 59.1 nM
[4]
  apparent Kd: 22.8 nM

## AAUUAACAUGAGGAUCACCCAUGUGAGGAUAUGGUAUUACUUGGACAGCUAUGAUCUACCAGAAGGCACAUAUA
[1]
  apparent Kd: 28.7 nM
[2]
  apparent Kd: 49.4 nM

## GGUCCUUCUGUUAGGAUAUGCUUUGGGCUUCCGCAGUAGAAGGAACAUGAGGAUCACCCAUGUCCGAUGCCGUA
[1]
  apparent Kd: 65.3 nM
[2]
  apparent Kd: 84.4 nM

## AUCUUGUCAGGAUAUCUGACAAGUGACGAAAGUCACAGUUCAGAGAAGGUACAUGAGGAUCACCCAUGUAGAAC
[1]
  apparent Kd: 19.4 nM
[2]
  apparent Kd: 19.2 nM

## ACAGACCAUCGAGGAUAUGAACAUGAGGAUCACCCAUGUAAGUGGAAGAUGGUGAUUCCUGGGCUUCAGAAGGCGAACGUCAGG
[1]
  apparent Kd: 6.12 nM
[2]
  apparent Kd: 11.8 nM

## GUCGGAAACGACAAUGAUAGGACUGAGGAUAUACGUAAUAUUAUCCAUACAUGAGGAUCACCCAUGUAGAAGGCAGUCCUAUCU
[1]
  apparent Kd: 5.85 nM
[2]
  apparent Kd: 6.02 nM

## GUCAGCUCGUGAGGAUAUCCAACACUGCUUCGGCAGUGUAUUAAGAUCACAUGAGGAUCACCCAUGUAGAAGGCACGAGCUGAU
[1]
  apparent Kd: 6.48 nM
[2]
  apparent Kd: 7.55 nM

## UGUGUCCGUAGAGGAUAUCCGGGCGUUCGGCUAGGAGAAGGCUGCGACACAUGAGGAUCACCCAUGUAGGUUGUGUCUCUCUAC
[1]
  apparent Kd: 51.6 nM
[2]
  apparent Kd: 275 nM

## UGACUGAAGCAAGGAUAUUGUAAAGUUAUCGUACAAGAAGGUGCUGUUUAUGUCUCUUUACAUGAGGAUCACCCAUGUUUUUAU
[3]
  apparent Kd: 32.8 nM
[4]
  apparent Kd: 24.6 nM

## GACACUAGUGUUAGGAUAUGUGUGAGGGACCGCAAACAGAAGGAACAUGAGGAUCACCCAUGUGAUGGUUCUGA
[1]
  apparent Kd: 21.5 nM
[2]
  apparent Kd: 20.4 nM

## GACGGUGAUGUAGGAUAUACGCUGGAAUACAGCGUAGAAGGACAUGAGGAUCACCCAUGUAGAGUGUCUCCAAAUAACACCGUC
[1]
  apparent Kd: 43.5 nM
[2]
  apparent Kd: 284 nM

## CUUUUGUGAGGAUAUUCGUAGUAGAUAAAUAAAACUAUUACGGAGAAGGCACAUGAGGAUCACCCAUGUUCCUU
[1]
  apparent Kd: 16.7 nM
[2]
  apparent Kd: 54.5 nM

## GGAUAGGAGAGAGGAUAUACGUGCUAGAGAUACUAGCAAAAUUUCCUCACAUGAGGAUCACCCAUGUAGAAGGCUGUCCUAUCG
[1]
  apparent Kd: 11.1 nM
[2]
  apparent Kd: 210 nM

## GGAUAGGACAGAGGAUAUACGUGCUAGAGAUACUAGCAAAAUUUCCUCACAUGAGGAUCACCCAUGUAGAAGGCUGACCUAUCG
[1]
  apparent Kd: 14.9 nM
[2]
  apparent Kd: 412 nM

## AGCUACACCCAGAAGGACAUGAGGAUCACCCAUGUAGGAUAUGGGAGACACAGUCCCAUGUAGAGAAAUUACGCUAGUGUAGCG
[3]
  apparent Kd: 102 nM
[4]
  apparent Kd: 46.5 nM

## UUUAUAUAGUAAGGAUAUGUAUUAUUUUUUACAACAGAAGGUACUGACAUGAGGAUCACCCAUGUUUUAGUGUGGGCAUGUAGU
[1]
  apparent Kd: 296 nM
[2]
  apparent Kd: 364 nM

## UAUCGGAGCAGAGGAUAUUACAUGAGGAUCACCCAUGUAUGAACCAAUAGCUGGAAACAGCAAUGUAAGAAGGCUGCUCCGACA
[1]
  apparent Kd: 11.9 nM
[2]
  apparent Kd: 163 nM

## GAACUAAAGCAUAGCUUUAGUCGUACAUGAGGAUCACCCAUGUAGGAUAUGGUAGGCAUAGCUUACUAGAAGGAUAGAGUGAUC
[1]
  apparent Kd: 294 nM
[2]
  apparent Kd: 82.4 nM

## CAUGUCCUCACAGGAUAUGCAAUGUAUUUCAUUGCAGAAGGGUGAAUACAUGAGGAUCACCCAUGUGGACAUGAUAUAUUUAAG
[3]
  apparent Kd: 880 nM
[4]
  apparent Kd: 76.6 nM

## UAUAUGUCAGGAUAUCGAUUGGAAUGGAAUUUAGUUUUGGUCGAGAAGGGACAUGAGGAUCACCCAUGUUCCUC
[1]
  apparent Kd: 30.9 nM
[2]
  apparent Kd: 134 nM

## GUGUACAGAGGAUAUACAGGAGCAUGGAAACAUGCAACUUCACAUGAGGAUCACCCAUGUAGAAGGCUGUACAC
[1]
  apparent Kd: 16 nM
[2]
  apparent Kd: 47.9 nM

## GCACUGGAUGUAGGAUAUCAGGACGAUAAGUCCUGAGAAGGACAUGAGGAUCACCCAUGUGCUCAAUAACCAGUGCAUAAUAUA
[1]
  apparent Kd: 14.5 nM
[2]
  apparent Kd: 20.3 nM

## GGAGACCUCACAGGAUAUGCUGGACUUUGUCCAGCAGAAGGGUGAAAACAUGAGGAUCACCCAUGUAUGGUCUCCAAAUUUAAA
[3]
  apparent Kd: 200 nM
[4]
  apparent Kd: 13.2 nM

## CUUAGUAUCUAGGAUAUCUAGUACAUAGUAUCUAGAGAAGGAGAUACAUGAGGAUCACCCAUGUUCUGUGUUCU
[1]
  apparent Kd: 23.9 nM
[2]
  apparent Kd: 68.7 nM
